Where two headings read alike, the source gives them in different places.
Key:
[1] = test system: patients with achondroplasia; assay: Change from baseline in annualized growth velocity; type: in vivo, human
Method in brief: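 Phase II: once-daily subcutaneous dosing at 2.5–30 µg/kg. Change in AGV from baseline to day 183 fitted by sigmoid Emax (E0, Emax, EC50, Hill h) against individual mean Cmax or AUC0-t, each averaged per patient over all PK visit days. Phase III (15 µg/kg) exposure–AGV also analysed. Estimates given with 95% CIs.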

[2] = test system: total anti-vosoritide antibody (TAb); assay: Total anti-vosoritide antibodies; type: in vivo, human; conditions: phase III; p > 0.8 for difference in estimated mean Cmax and AUC0-∞ by TAb status, t-test
[3] = target: urine cGMP (activity through the target receptor NPR-B); assay: Urine cGMP normalized to creatinine; type: in vivo, human
Method in brief: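 Urine collected predose and 1, 2 and 4 h postdose. Phase II: initial 6 months plus months 12, 18 and 24. Phase III: days 1–3 and weeks 6, 26 and 52. cGMP measured (LLOQ 138 pmol/mL neat urine) and normalised to creatinine. Maximum postdose increase is taken over the same-visit predose value; negative if predose is maximal. Fitted against visit-matched Cmax/AUC (non-estimable set to zero): sigmoid Emax (phase II) or Emax with h=1 (phase III).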

[4] = Vosoritide plasma pharmacokinetics, phase II study; type: in vivo, human
Method in brief: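 Phase II, daily s.c. doses 2.5–30 µg/kg. Plasma measured by validated ELISA: murine monoclonal anti-drug IgG capture, rabbit polyclonal anti-CNP IgG detection. Full sampling on days 1, 10, 29, 85 and 183, predose and 5–180 min postdose. Non-compartmental analysis used linear-up/log-down trapezoids. Below-LLOQ values before Tmax set to zero; those after Tmax censored.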

[5] = Vosoritide plasma pharmacokinetics, phase III study; type: in vivo, human
Method in brief: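 Phase III, 15 µg/kg s.c. once daily. Full plasma sampling at day 1, week 26 and week 52: predose and 5, 15, 30, 45, 60, 90 and 120 min. Sparse sampling at weeks 13 and 39. Parameters from non-compartmental analysis with linear-up/log-down trapezoids. Effects of sex, body weight, age, race and anti-drug antibodies on exposure were evaluated.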

NPR-B = assay: Vosoritide-neutralizing antibodies; type: cell-based, human; conditions: phase III, all time points tested
Method in brief: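 Run only on confirmed TAb-positive sera. Frozen NIH/3T3 cells cultured overnight (DMEM high glucose + 10% FBS, 37°C, 5% CO2). Cells stimulated with 5 ng/mL drug in diluted serum; cellular cGMP read by ELISA, where signal is inverse to cGMP. Screening cut point: upper 95th percentile of pretreatment sera. Positives confirmed by immunodepletion on drug-conjugated magnetic beads. LOD 227 ng/mL.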

[6] = test system: patients with achondroplasia; type: in vivo, human; conditions: phase II, initial 6 months, visit-matched; the single patient with high exposure
[7] = test system: collagen type X marker (CXM); assay: Serum collagen type X marker; type: in vivo, human
Method in brief: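 Serum CXM measured by electrochemiluminescence sandwich assay. Streptavidin plates were blocked, then coated with biotinylated anti-collagen X NC1 SOMAmer capture. Standard was recombinant human collagen X NC1; sera diluted 1:100. Detection used ruthenium-labelled mouse mAb. Values read from a 4PL curve (1/Y² weighting); LOD 914 pg/mL neat serum. Individual mean CXM (day 10–183, phase II) fitted by sigmoid Emax versus individual mean Cmax or AUC0-t.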

[8] = test system: patients with achondroplasia; conditions: phase II, children with achondroplasia, daily dose of 15 µg/kg, up to 42 months; cited from earlier work
[9] = endogenous CNP in humans; cited from earlier work
[10] = phase II, the single patient with high individual mean exposure

CC[C@H](C)[C@@H]1NC(=O)[C@H](CCCNC(=N)N)NC(=O)[C@H](CC(=O)O)NC(=O)[C@H](CC(C)C)NC(=O)[C@H](CCCCN)NC(=O)[C@H](CC(C)C)NC(=O)CNC(=O)[C@H](Cc2ccccc2)NC(=O)[C@@H](NC(=O)CNC(=O)[C@H](CCCCN)NC(=O)[C@H](CO)NC(=O)[C@H](CC(C)C)NC(=O)CNC(=O)[C@H](CCCCN)NC(=O)[C@H](CCCCN)NC(=O)[C@H](CC(N)=O)NC(=O)[C@H](C)NC(=O)CNC(=O)[C@H](CCCCN)NC(=O)[C@H](Cc2ccc(O)cc2)NC(=O)[C@H](CCCCN)NC(=O)[C@H](CCCNC(=N)N)NC(=O)[C@H](C)NC(=O)[C@H](CC(N)=O)NC(=O)[C@@H]2CCCN2C(=O)[C@H](Cc2c[nH]cn2)NC(=O)[C@H](CCC(=O)O)NC(=O)[C@H](CCC(N)=O)NC(=O)CNC(=O)[C@@H]2CCCN2)CSSC[C@@H](C(=O)O)NC(=O)CNC(=O)[C@H](CC(C)C)NC(=O)CNC(=O)[C@H](CO)NC(=O)[C@H](CCSC)NC(=O)[C@H](CO)NC(=O)CNC1=O [vosoritide]
correlation between plasma exposure and change in AGV ([1]; phase II, 24 months of daily dosing, 15 and 30 µg/kg, linear regression, p = 0.34 for Cmax, p = 0.50 for AUC0-60min): no significant correlation
change in annualized growth velocity from baseline to day 183 of one patient [1, 10]: 3.56 cm/year
relationship between exposure and changes in AGV ([1]; phase III, 15 µg/kg, baseline to week 52, linear regression, p = 0.52 for Cmax, p = 0.54 for AUC0-60min): lack of relationship
EC50 (AUC0-t producing half maximal effect), change in AGV ([1]; sigmoid Emax model vs individual mean AUC0-t, baseline to day 183, phase II, MPE): 20,500 pg-min/mL
impact of serum TAb on plasma exposure of vosoritide (Cmax and AUC0-∞) [2]: no apparent impact
EC50 (AUC0-60min producing half maximal effect on cGMP/Cr) ([3]; Emax model (h = 1) vs visit-matched AUC0-60min, phase III, 15 µg/kg, MPE): 479000 pg·min/mL
Emax, maximum postdose increase in urine cGMP/Cr ([3]; Emax model (h = 1) vs visit-matched Cmax, phase III, 15 µg/kg, MPE (95% CI)): 18,160 (13,800–22,600) pmol/mg Cr
maximum change from pre-dose cGMP/Cr of one patient ([3]; phase II, initial 6 months, visit-matched, the single patient with high exposure): 8190 pmol/mg Cr
EC50 (AUC0-t producing half maximal effect on cGMP/Cr) ([3]; sigmoid Emax model vs visit-matched AUC0-t, initial 6 months of phase II, MPE): 222000 pg·min/mL
increase in vosoritide exposure with dose ([4]; doses from 2.5 to 30 μg/kg): greater than proportional
Cmax ([4]; human, plasma, sc, 2.5 ug/kg): 0.549 ng/mL
Tmax ([4]; human, plasma, sc, 2.5 ug/kg): 5 min
Cmax ([4]; human, plasma, sc, 7.5 ug/kg): 1.36 ng/mL
Tmax ([4]; human, plasma, sc, 7.5 ug/kg): 13.7 min
CL/F ([4]; human, plasma, sc, 15 ug/kg): 83.7 mL/min/kg
Cmax ([4]; human, plasma, sc, 15 ug/kg): 4.75 ng/mL
Tmax ([4]; human, plasma, sc, 15 ug/kg): 15.8 min
Vd/F ([4]; human, plasma, sc, 15 ug/kg): 2.56 L/kg
half-life ([4]; human, plasma, sc, 15 ug/kg): 24.4 min
Cmax ([4]; human, plasma, sc, 30 ug/kg): 16.8 ng/mL
Cmax at one visit of one patient ([4]; phase II, single patient with high exposure, left out of the figure): 839 ng/mL
impact of sex on plasma Cmax or AUC0-60min [5]: no apparent impact
accumulation with once-daily dosing ([5]; 15 µg/kg s.c. once daily, 52 weeks): No evidence of accumulation
Vz/F ([5]; 15 µg/kg s.c. once daily, Week 52, plasma ECLA, NCA, mean): 2.91 L/kg
relationship of plasma AUC0-60min with body weight and age ([5]; linear regression, p < 0.001): positively correlated
NAb status of TAb-positive patients (NPR-B): negative
maximum decrease in DBP of one patient [6]: −2 mmHg
maximum decrease in SBP of one patient [6]: −7 mmHg
maximum increase in HR of one patient [6]: 39 bpm
correlation between plasma exposure and mean CXM concentration ([7]; phase II, 24 months of daily dosing, 15 and 30 µg/kg, linear regression, p = 0.98 for Cmax, p = 0.99 for AUC0-60min): no significant correlation
mean CXM from day 10 to day 183 of one patient [7, 10]: 12,200 pg/mL
relationship between exposure and mean CXM concentrations ([7]; phase III, 15 µg/kg, week 13 to week 52, linear regression, p = 0.74 for Cmax, p = 0.58 for AUC0-60min): lack of relationship
EC50 (AUC0-t producing half maximal effect on CXM) ([7]; sigmoid Emax model vs individual mean AUC0-t, day 10 to day 183, phase II, MPE): 51700 pg·min/mL
sustained mean increase in annualized growth velocity (AGV) above baseline [8]: 1.55 cm/year

C-type natriuretic peptide [CNP]
half-life [9]: 2.6 min

Source: PMC8813707 (Clinical Pharmacokinetics, 2021)
